Experimental data: ChEMBL document CHEMBL1123291, “Modified di- and tripeptides of the C-terminal portion of oxytocin and vasopressin as possible cognition activation agents” (1986)

Assays:
Format in all cases: functional
[1] = system: Rattus norvegicus; assay: Ability (% reversal in rats) to reverse electroconvulsive shock-induced amnesia in rodents at a dose of 0.0010 (mg/kg) (following i.m. administration)
Method in brief: (§1)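 Passive avoidance (step-through, lighted vs darkened compartment). […], ECS (20 mA, 1 s) was given transcorneally via saline-soaked electrodes, and maximal hindlimb extension was required. Drug was given im at selected doses 2 h post-training. One hour later, entry latency to the dark side was recorded, with 60 s counted as retention. At least 75% of ECS controls had to be amnesic. Replicates were mostly not run.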

[2] = system: Rattus norvegicus; assay: Ability (% reversal in rats) to reverse electroconvulsive shock-induced amnesia in rodents at a dose of 0.010 (mg/kg) administered intramuscularly (im); method in brief: as §1
[3] = system: Rattus norvegicus; assay: Ability (% reversal in rats) to reverse electroconvulsive shock-induced amnesia in rodents at a dose of 0.10 (mg/kg) (following intramuscular dosing); method in brief: as §1
[4] = system: Rattus norvegicus; assay: Compound was tested for its ability (% reversal in rats) to reverse electroconvulsive shock-induced amnesia in rodents at a dose of 1 (mg/kg) administered intramuscularly (im); method in brief: as §1
[5] = system: Rattus norvegicus; assay: Compound was tested for its ability (% reversal in rats) to reverse electroconvulsive shock-induced amnesia in rodents at a dose of 10 (mg/kg) administered intramuscularly (im); method in brief: as §1
[6] = system: Rattus norvegicus; assay: Compound was tested for its ability (% reversal in rats) to reverse electroconvulsive shock-induced amnesia in rodents at a dose of 100 (mg/kg) administered intramuscularly (im).; method in brief: as §1
[7] = system: Rattus norvegicus; assay: Compound was tested for its ability (% reversal in rats) to reverse electroconvulsive shock-induced amnesia in rodents at a dose of 0.032 (mg/kg) administered intramuscularly (im); method in brief: as §1
[8] = system: Rattus norvegicus; assay: Compound was tested for its ability (% reversal in rats) to reverse electroconvulsive shock-induced amnesia in rodents at a dose of 0.0010 (mg/kg) administered intramuscularly (im).; method in brief: as §1
[9] = system: Rattus norvegicus; assay: Compound was tested for its ability (% reversal in rats) to reverse electroconvulsive shock-induced amnesia in rodents at a dose of 0.010 (mg/kg) administered intramuscularly (im).; method in brief: as §1
[10] = system: Rattus norvegicus; assay: Compound was tested for its ability (% reversal in rats) to reverse electroconvulsive shock-induced amnesia in rodents at a dose of 0.10 (mg/kg) administered intramuscularly (im).; method in brief: as §1
[11] = system: Rattus norvegicus; assay: Compound was tested for its ability (% reversal in rats) to reverse electroconvulsive shock-induced amnesia in rodents at a dose of 0.001 (mg/kg) administered intramuscularly (im); method in brief: as §1
[12] = system: Rattus norvegicus; assay: Compound was tested for its ability (% reversal in rats) to reverse electroconvulsive shock-induced amnesia in rodents at a dose of 100 (mg/kg) administered intramuscularly (im); method in brief: as §1
[13] = system: Mus musculus; assay: Compound was tested for its ability (% reversal in mice) to reverse electroconvulsive shock-induced amnesia in rodents at a dose of 1 (mg/kg) administered intramuscularly (im); method in brief: as §1
[14] = system: Mus musculus; assay: Compound was tested for its ability (% reversal in mice) to reverse electroconvulsive shock-induced amnesia in rodents at a dose of 10 (mg/kg) administered intramuscularly (im); method in brief: as §1
[15] = system: Mus musculus; assay: Compound was tested for its ability (% reversal in mice) to reverse electroconvulsive shock-induced amnesia in rodents at a dose of 100 (mg/kg) administered intramuscularly (im); method in brief: as §1
[16] = system: Rattus norvegicus; assay: Compound was tested for its ability (% reversal in rats) to reverse electroconvulsive shock-induced amnesia in rodents at a dose of 1(mg/kg) administered intramuscularly (im); method in brief: as §1
[17] = system: Rattus norvegicus; assay: Compound was tested for its ability (% reversal in rats) to reverse electroconvulsive shock-induced amnesia in rodents at a dose of 10 (mg/kg) administered intramuscularly (im).; method in brief: as §1
[18] = system: Rattus norvegicus; assay: Compound was tested for its ability (% reversal in rats) to reverse electroconvulsive shock-induced amnesia in rodents at a dose of 1 (mg/kg) administered intramuscularly (im).; method in brief: as §1
[19] = system: Rattus norvegicus; assay: Compound was tested for its ability (% reversal in rats) to reverse electroconvulsive shock-induced amnesia in rodents at a dose of 50 (mg/kg) administered intramuscularly (im); method in brief: as §1
[20] = system: Mus musculus; assay: Compound was tested for its ability (% reversal in mice) to reverse electroconvulsive shock-induced amnesia in rodents at a dose of 0.1 (mg/kg) administered intramuscularly (im); method in brief: as §1
[21] = system: Rattus norvegicus; assay: Compound was tested for its ability (% reversal in rats) to reverse electroconvulsive shock-induced amnesia in rodents at a dose of 0.1 (mg/kg) administered intramuscularly (im); method in brief: as §1
[22] = system: Mus musculus; assay: Ability to reverse electroconvulsive shock-induced amnesia in rodents following 1 ug/kg i.m. administration.; method in brief: as §1
[23] = system: Mus musculus; assay: Ability to reverse electroconvulsive shock-induced amnesia in rodents following 0.01 mg/kg i.m. administration.; settings: route intramuscular; method in brief: as §1
[24] = system: Mus musculus; assay: Ability to reverse electroconvulsive shock-induced amnesia in rodents following 0.1 mg/kg i.m. administration.; settings: route intramuscular; method in brief: as §1
[25] = system: Rattus norvegicus; assay: Compound was tested for its ability (% reversal in rats) to reverse electroconvulsive shock-induced amnesia in rodents at a dose of 0.0001 (mg/kg) administered intramuscularly (im); method in brief: as §1
[26] = system: Rattus norvegicus; assay: Compound was tested for its ability (% reversal in rats) to reverse electroconvulsive shock-induced amnesia in rodents at a dose of 0.00010 (mg/kg) administered intramuscularly (im); method in brief: as §1

Compound | Reversal [1] | Reversal [2] | Reversal [3] | Reversal [4] | Reversal [5] | Reversal [12] | other results
CC(C)C[C@@H](CNCC(N)=O)NC(=O)[C@@H]1CCCN1C(=O)OCc1ccccc1 | 43% | 43% | 43% | 0% | 0% |  | Reversal [6]: 0%
CC(C)CC(CS(=O)(=O)CC(=O)O)NC(=O)C1CCCN1C(=O)OCc1ccccc1 (stereo unspecified) | 50% |  | 0% |  |  |  | Reversal [7]: 66%
CC(C)CC(/C=C/CC(N)=O)NC(=O)C1CCC(=O)N1 (stereo unspecified) |  |  |  |  |  |  | Reversal [8]: 11%; Reversal [9]: 0%; Reversal [10]: 44%
CC(C)CC1CN(C[C@H](CC(C)C)NC(=O)[C@@H]2CCCN2C(=O)OCc2ccccc2)CC(=O)N1 (stereo partly specified) |  | 17% | 50% | 0% | 0% | 80% | Reversal [11]: 17%
CC(C)CC(NCC1CCCN1C(=O)OCc1ccccc1)C(=O)NCC(N)=O (stereo unspecified) | 11% | 0% | 0% | 80% | 60% | 60% | Reversal [13]: 85%; Reversal [14]: 67%; Reversal [15]: 57%
CC(C)CC(CNCC(=O)O)NCC1CCCN1C(=O)OCc1ccccc1 (stereo unspecified) | 0% | 20% | 14% |  | 0% | 40% | Reversal [16]: 10%
NC(=O)COCC(Cc1ccccc1)NC(=O)C1CCCN1C(=O)OCc1ccccc1 (stereo unspecified) | 11% | 11% | 0% | 25% |  | 25% | Reversal [13]: 20%; Reversal [14]: 59%; Reversal [15]: 71%; Reversal [17]: 42%
CC(C)CC(CNCC(=O)O)NC(=O)C1CCC(=O)N1 (stereo unspecified) | 33% | 33% | 33% |  | 0% | 50% | Reversal [18]: 66%
Cc1ccc(S(=O)(=O)N2CCCC2CNC(CNCC(=O)O)CC(C)C)cc1 (stereo unspecified) | 0% | 0% | 40% |  | 80% |  | Reversal [18]: 20%; Reversal [19]: 0%
CC(C)CC(CSCC(=O)O)NC(=O)C1CC(=O)CN1C(=O)OCc1ccccc1 (stereo unspecified) | 17% | 50% |  | 100% | 80% |  | Reversal [20]: 17%; Reversal [13]: 17%; Reversal [14]: 0%; Reversal [21]: 83%
COc1ccc(C(=O)N2CCCC2C(=O)NC(CSCC(=O)O)CC(C)C)cc1 (stereo unspecified) | 40% |  | 60% |  |  |  | Reversal [22]: 12%; Reversal [23]: 50%; Reversal [24]: 12%; Reversal [9]: 0%
CC(C)CC(CSCC(=O)O)NC(=O)C1CCC(=O)N1C(=O)OCc1ccccc1 (stereo unspecified) | 33% | 33% | 0% | 0% |  | 0% | Reversal [17]: 0%
CC(C)CC(N)CN1CC(=O)NC(CC(C)C)C1 (stereo unspecified) | 50% | 83% | 66% | 20% | 0% | 24% | Reversal [25]: 82%
CC(C)CC(CSCC(N)=O)NC(=O)C1CCCN1C(=O)OCc1ccccc1 (stereo unspecified) | 66% |  | 50% |  |  |  | Reversal [26]: 0%; Reversal [9]: 33%
O=C1COCC2CCCN12 (stereo unspecified) | 0% | 33% | 33% |  |  |  | Reversal [13]: 58%; Reversal [14]: 77%; Reversal [15]: 63%
